Laboratory results from ChEMBL document CHEMBL2163220 (J Med Chem, 2012).
Activity calls are given as the source filed them. The rule behind the calls is not given here.

Columns and labels:
[1] = test system: PC-3; experiment: Effect on in Maspin expression in human PC3 cells deficient in wild type androgen receptor at 2.5 uM by luciferase reporter gene assay; format: functional, cell-based
How it was run: (§1)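 PC-3 cells were transfected with maspin-luc, with or without cotransfected AR. Cells were exposed to DMSO vehicle or compound at 2.5 and 5 μM. Luciferase activity was measured in triplicate.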

[2] = target: T1, Androgen receptor (Homo sapiens) (UniProt P10275); experiment: Antagonist activity at androgen receptor in human PC3 cells assessed as increase in Maspin promoter activity at 5 uM by luciferase reporter gene assay; format: functional, cell-based; conditions: PC-3; how it was run: as §1
T1 sequence (whole entry): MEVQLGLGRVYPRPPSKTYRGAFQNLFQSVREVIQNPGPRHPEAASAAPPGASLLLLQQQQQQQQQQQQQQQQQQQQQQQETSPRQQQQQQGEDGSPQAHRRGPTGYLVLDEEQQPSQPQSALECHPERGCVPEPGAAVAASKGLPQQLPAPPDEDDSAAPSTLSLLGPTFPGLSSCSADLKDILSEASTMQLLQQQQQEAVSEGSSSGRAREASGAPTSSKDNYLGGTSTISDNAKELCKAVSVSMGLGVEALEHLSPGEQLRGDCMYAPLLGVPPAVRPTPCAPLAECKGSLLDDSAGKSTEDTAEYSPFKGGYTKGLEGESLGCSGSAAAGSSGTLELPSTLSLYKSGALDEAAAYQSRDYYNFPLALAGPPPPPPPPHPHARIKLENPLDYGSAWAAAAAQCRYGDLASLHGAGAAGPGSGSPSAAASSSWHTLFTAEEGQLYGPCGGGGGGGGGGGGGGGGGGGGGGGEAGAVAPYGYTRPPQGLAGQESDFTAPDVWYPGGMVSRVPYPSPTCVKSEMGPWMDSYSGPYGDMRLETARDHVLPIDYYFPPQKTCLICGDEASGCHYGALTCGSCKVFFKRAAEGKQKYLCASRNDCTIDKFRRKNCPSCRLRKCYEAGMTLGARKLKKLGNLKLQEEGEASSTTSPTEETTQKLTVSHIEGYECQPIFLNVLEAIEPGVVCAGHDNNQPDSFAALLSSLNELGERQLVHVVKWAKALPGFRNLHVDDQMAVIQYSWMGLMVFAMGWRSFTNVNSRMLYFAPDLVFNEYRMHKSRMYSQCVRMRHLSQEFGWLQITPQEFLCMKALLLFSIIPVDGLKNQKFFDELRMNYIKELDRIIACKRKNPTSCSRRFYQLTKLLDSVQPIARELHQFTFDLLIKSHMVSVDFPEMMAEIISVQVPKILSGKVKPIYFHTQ

[3] = target: T1, Androgen receptor (Homo sapiens); experiment: Antagonist activity at androgen receptor in human LNCaP cells assessed as increase in Maspin promoter activity by luciferase reporter gene assay; format: functional, cell-based
How it was run: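 LNCaP cells carrying a maspin promoter-luciferase reporter were treated with compound and read by luciferase activity, in triplicate.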

[4] = test system: PC-3; experiment: Antagonist activity at androgen receptor T887A mutant expressed in human PC3 cells assessed as reduction in DHT-induced receptor transactivation at 0.1 to 1 uM by luciferase reporter gene assay; format: functional, cell-based
How it was run: (§2)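 Full-length wild-type or mutant AR plasmid transiently transfected into PC-3 cells with MMTV-luc and Renilla luciferase reporters. Cells treated with DMSO vehicle or compound at 0.1 and 1 μM, alone or with 0.1 nM DHT. Luciferase read as relative luciferase units. Run in triplicate.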

[5] = target: T1, Androgen receptor (Homo sapiens); experiment: Antagonist activity at androgen receptor expressed in human PC3 cells assessed as reduction in DHT-induced receptor transactivation at 0.1 to 1 uM by luciferase reporter gene assay; format: functional, cell-based; conditions: PC-3; how it was run: as §2
[6] = target: T2, Progesterone receptor (Homo sapiens) (UniProt P06401); experiment: Agonist activity at progesterone receptor in human PC3 cells assessed as stimulation of receptor transactivation at 1 uM by luciferase reporter gene assay; format: functional, cell-based; conditions: PC-3
T2 sequence (whole entry): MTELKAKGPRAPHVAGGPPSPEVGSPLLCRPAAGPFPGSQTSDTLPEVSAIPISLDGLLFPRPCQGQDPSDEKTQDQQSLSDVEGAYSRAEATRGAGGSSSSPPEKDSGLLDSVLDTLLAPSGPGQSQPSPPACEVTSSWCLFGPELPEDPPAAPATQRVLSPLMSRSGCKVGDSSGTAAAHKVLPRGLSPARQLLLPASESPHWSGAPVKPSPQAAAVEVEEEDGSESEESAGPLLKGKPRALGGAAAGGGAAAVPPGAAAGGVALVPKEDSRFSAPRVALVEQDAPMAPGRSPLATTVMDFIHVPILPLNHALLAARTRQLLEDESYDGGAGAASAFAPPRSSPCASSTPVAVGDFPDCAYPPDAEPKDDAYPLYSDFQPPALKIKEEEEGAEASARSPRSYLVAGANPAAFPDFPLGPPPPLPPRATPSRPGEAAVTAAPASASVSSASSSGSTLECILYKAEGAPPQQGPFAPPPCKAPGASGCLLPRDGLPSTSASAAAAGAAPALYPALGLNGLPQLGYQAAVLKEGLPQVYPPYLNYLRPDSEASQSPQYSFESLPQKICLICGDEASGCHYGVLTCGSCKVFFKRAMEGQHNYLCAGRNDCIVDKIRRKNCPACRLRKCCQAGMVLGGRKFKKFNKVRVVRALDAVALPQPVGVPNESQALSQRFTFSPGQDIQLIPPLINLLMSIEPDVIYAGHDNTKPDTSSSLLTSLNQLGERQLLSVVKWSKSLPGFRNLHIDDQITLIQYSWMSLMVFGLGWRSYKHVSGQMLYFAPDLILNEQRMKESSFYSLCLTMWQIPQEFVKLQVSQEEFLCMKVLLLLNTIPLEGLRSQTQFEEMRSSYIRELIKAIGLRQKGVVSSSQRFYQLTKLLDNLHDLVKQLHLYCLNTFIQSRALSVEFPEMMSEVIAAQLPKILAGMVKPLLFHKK
How it was run: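 PC-3 cells lack detectable PR, so they were cotransfected with a PR expression plasmid and the MMTV-luc reporter. Compound tested at 1 μM, alone or against transactivation induced by 10 nM R5020. Read-out was luciferase reporter activity.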

[7] = Cytotoxicity against human C4-2B cells incubated for 72 hrs by MTT assay; format: functional, cell-based; conditions: LNCaP C4-2B
How it was run: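 MTT assay run across a panel of prostate cancer cell lines.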

[8] = test system: LNCaP (Homo sapiens); experiment: Effect on androgen receptor gene expression in human LNCaP cells at 1 or 2.5 uM incubated for 24 hrs by RT-PCR
[9] = target: T1, Androgen receptor (Homo sapiens); experiment: Antagonist activity at androgen receptor in human LNCaP cells assessed as reduction in DHT-induced PSA expression incubated for 24 hrs by RT-PCR
[10] = target: T1, Androgen receptor (Homo sapiens); experiment: Antagonist activity at androgen receptor in human LNCaP cells assessed as increase in Maspin protein expression at 1 to 5 uM incubated for 24 hrs by Western blotting
[11] = target: T1, Androgen receptor (Homo sapiens); experiment: Antagonist activity at androgen receptor in human LNCaP cells assessed as increase in Maspin protein expression at 1 or 2.5 uM incubated for 24 hrs in presence of DHT by Western blot

- Activity [2]: Active
- Activity [3]: Dose-dependent effect
- Activity [5]: Active
- Activity [6]: inactive
- Activity [9]: Dose-dependent effect
- Activity [10]: Active
- Activity [11]: Active
SMILES: Cc1coc2c1C(=O)C(=O)c1c-2ccc2c1CCCC2(C)C [TANSHINONE IIA]
- Activity [1]: inactive
- Activity [4]: Active
- IC50 [7]: 0.4 µM
- Activity [8]: inactive
